This note sets out measurements from ChEMBL document CHEMBL1131075, “New aza-dipeptide analogues as potent and orally absorbed HIV-1 protease inhibitors: candidates for clinical development” (J Med Chem, 1998).

The target of assay [1] is Human immunodeficiency virus type 1 protease (Human immunodeficiency virus 1) (UniProt Q72874). In words: concentration of compound required to inhibit 90% of RT production in HIV-1/MN-infected MT-2 cells. It counts as functional, cell-based. The settings on record: MT2. An outline of the steps: (§1)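 HIV-1/MN virus stocks taken from culture supernatant of chronically infected H9/HIV-1/MN cells and used to infect MT-2 cells. Antiviral effect read out as percent reduction of reverse transcriptase activity. ED50 and ED90 are the concentrations giving 50% and 90% inhibition of RT production. Values are averages of at least three determinations.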

Assay [2] shares this target. In words: Concentration required to inhibit 50% of RT production in HIV-1/MN-infected MT-2 cells. It counts as functional, cell-based. The settings on record: MT2. An outline of the steps:
as §1

Assay [3] has as its system Mus musculus. In words: Drug concentration in blood sample was analyzed by reversed phase HPLC 30 min (c30) after oral application of 120 mg/kg in a standardized formulation. Format: functional. An outline of the steps:
(§2)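 Female Balb/c mice with free access to food and water, dosed by gavage at 120 mg/kg. Compound dissolved in DMSO at 240 mg/mL, then diluted 1:20 with aqueous 20% hydroxypropyl-β-cyclodextrin, giving a suspension. Four mice per time point; heart blood taken at 30 and 90 min. Plasma deproteinated with acetonitrile and quantified by reversed-phase HPLC-UV against a plasma calibration curve.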

For assay [4], the system named is Mus musculus. In words: Drug concentration in blood sample was analyzed by reversed phase HPLC 30 min (c90) after oral application of 120 mg/kg in a standardized formulation. The settings on record: in the assay text read “90 min” for “30 min”. Format: functional. An outline of the steps: as §2
The subject of assay [5] is Human immunodeficiency virus 1. In words: Antiviral activity against HIV-1 protease inhibitor-resistant strain(CGP 61755 resistant)of the HI virus(Mutant: V32I,M46I,L63P,I84A). It counts as functional. An outline of the steps: (§3)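 CEM-SS cells were infected with each HIV-1 strain (MOI 0.001-0.005) for 4 h at 37 °C, then washed and plated at 20 000 cells/well with serial 3-fold compound dilutions in triplicate at 37 °C, 5% CO2. Compound was kept at constant final concentration through cell splitting on day 4 and medium replacement on day 7. Supernatant RT activity was assayed on days 4, 7 and 10. Value is the lowest concentration giving total inhibition of replication until day 10, averaged over at least three determinations.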

The test system of assay [6] is Human immunodeficiency virus 1. In words: Antiviral activity against HIV-1 protease inhibitor-resistant strain(CGP 61755 resistant)of the HI virusMutant: K45I,A71Tmix,L76F,I84Vmix). It counts as functional. An outline of the steps:
as §3

For assay [7], the system named is Human immunodeficiency virus 1. In words: Antiviral activity against HIV-1 protease inhibitor-resistant strain(Wild type) of the HI virus. Format: functional. An outline of the steps: as §3
Assay [8] concerns Human immunodeficiency virus 1. In words: Antiviral activity against HIV-1 protease inhibitor-resistant strain(indinavir resistant)of the HI virus(L10R,M46I,L63P,V82T,I84V). It counts as functional. An outline of the steps: as §3
Assay [9] concerns Human immunodeficiency virus 1. In words: Antiviral activity against HIV-1 protease inhibitor-resistant strain(saquinavir resistant) of the HI virus.(Mutant: G48V,L90M). It counts as functional. An outline of the steps:
as §3

Assay [10] concerns Human immunodeficiency virus 1. The experiment in a line: Antiviral activity against HIV-1 protease inhibitor-resistant strain(CGP 61755 resistant) of the HI virusMutant: K45I,A71Tmix,L76F,I84Vmix). It counts as functional. An outline of the steps:
as §3

For assay [11], the system named is Human immunodeficiency virus 1. In words: Antiviral activity against HIV-1 protease inhibitor-resistant strain(indinavir resistant) of the HI virus(L10R,M46I,L63P,V82T,I84V). It counts as functional. An outline of the steps: as §3
The test system of assay [12] is Human immunodeficiency virus 1. In words: Antiviral activity against HIV-1 protease inhibitor-resistant strain(CGP 61755 resistant) of the HI virus(Mutant: V32I,M46I,L63P,I84A). Format: functional. An outline of the steps: as §3

Bounds are passed on as bounds.

The molecule `COC(=O)N[C@H](C(=O)NN(Cc1ccc(-c2ccccc2)cc1)C[C@H](O)[C@H](Cc1ccccc1)NC(=O)[C@@H](NC(=O)OC)C(C)(C)C)C(C)C` displayed an ED90 in [1] of 3 nM. In [2], this molecule returned an ED50 of 0.7 nM. This molecule also had a c30 in [3] of 0.6 µM. The same molecule yielded a c90 in [4] of 1.1 µM.
With `COC(=O)N[C@H](C(=O)NN(Cc1ccc(-c2ccccn2)cc1)C[C@H](O)[C@H](Cc1ccccc1)NC(=O)[C@@H](NC(=O)OC)C(C)(C)C)C(C)C`, the ED90 in assay [1] turned out to be 10 nM. Further, the ED50 in assay [2] worked out at 2.6 nM. The c30 in assay [3] is 15.3 µM. Moreover, in [4], the c90 came to 13.3 µM.
For `COC(=O)N[C@H](C(=O)N[C@@H](Cc1ccccc1)[C@@H](O)CN(Cc1ccc(-c2cncs2)cc1)NC(=O)[C@@H](NC(=O)OC)C(C)(C)C)C(C)(C)C`, in assay [1], the ED90 was 3 nM. Also, the ED50 in assay [2] was 0.8 nM. The molecule further displayed a c30 in assay [3] of 12.6 µM. The c90 in assay [4] amounted to 9.9 µM.
Consider `COC(=O)N[C@H](C(=O)N[C@@H](Cc1ccccc1)[C@@H](O)CN(Cc1ccc(-c2cncs2)cc1)NC(=O)[C@@H](NC(=O)OC)C(C)C)C(C)C`, for which, in assay [1], the ED90 was determined as 30 nM. The ED50 in [2] came out at 5.6 nM. Moreover, in assay [3], the c30 came out at 1.8 µM. The molecule further registered a c90 in [4] of 0.1 µM.
The molecule `CCN(CC)c1ccc(CN(C[C@H](O)[C@H](Cc2ccccc2)NC(=O)[C@@H](NC(=O)OC)C(C)(C)C)NC(=O)[C@@H](NC(=O)OC)C(C)(C)C)cc1` gave an ED90 in assay [1] of 10 nM. Further, the ED50 in assay [2] came to 1.6 nM. The c30 in assay [3] came to 11.8 µM. For the same molecule, the c90 in [4] is 7.6 µM.
In the case of `COC(=O)N[C@H](C(=O)N[C@@H](Cc1ccccc1)[C@@H](O)CN(Cc1ccc(-c2ccccc2)cc1)NC(=O)[C@@H](NC(=O)OC)C(C)(C)C)C(C)(C)C`, the ED is 0.9 µM in assay [5]; 0.3 µM in assay [6]; 0.01 µM in assay [7]; 0.1 µM in assay [8]; 0.01 µM in assay [9]. The ED90 in [1] is 3 nM. Also, the ED50 in assay [2] is 0.7 nM. In addition, the c30 in assay [3] came out at 5.5 µM. For the same molecule, in assay [4], the c90 stood at 4.9 µM.
Regarding `COC(=O)N[C@H](C(=O)N[C@@H](Cc1ccccc1)[C@@H](O)CN(Cc1ccc(-c2ccccn2)cc1)NC(=O)[C@@H](NC(=O)OC)C(C)(C)C)C(C)(C)C` [ATAZANAVIR], the ED amounted to 0.3 µM in [10]; 0.01 µM in assay [7]; 0.03 µM in assay [11]; 0.004 µM in assay [9]; 0.3 µM in assay [12]. The ED90 in [1] was found to be 3 nM. Also, in assay [2], the ED50 was determined as 1.4 nM. The c30 in [3] is 21.8 µM. Further, in assay [4], the c90 came to 31.8 µM.
`COC(=O)N[C@H](C(=O)N[C@@H](Cc1ccccc1)[C@@H](O)CN(CCC(C)C)NC(=O)[C@@H](NC(=O)OC)C(C)C)C(C)C` had an ED90 in [1] of 30 nM. This molecule showed an ED50 in assay [2] of 2.7 nM. Besides, the c30 in [3] is under 0.2 µM. Also, in [4], the c90 is 0.4 µM.
`COC(=O)N[C@H](C(=O)N[C@@H](Cc1ccccc1)[C@@H](O)CN(Cc1ccc(-c2ccccc2)cc1)NC(=O)[C@@H](NC(=O)OC)C(C)(C)C)C(C)C`: the ED90 in [1] is 3 nM. Further, the ED50 in assay [2] was determined as 1.5 nM. For the same molecule, in assay [3], the c30 was 6.3 µM. Also, the c90 in assay [4] worked out at 5.4 µM.
`COC(=O)N[C@H](C(=O)N[C@@H](Cc1ccccc1)[C@@H](O)CN(Cc1ccc(-c2ccccc2)cc1)NC(=O)[C@@H](NC(=O)OC)C(C)C)C(C)C`: the ED90 in assay [1] is 10 nM. Also, the ED50 in assay [2] is 1.8 nM. The molecule further yielded a c30 in [3] of under 0.1 µM. The molecule also showed a c90 in [4] of 0.3 µM.
In the same order, the values of `COC(=O)N[C@H](C(=O)NN(Cc1ccc(-c2cncs2)cc1)C[C@H](O)[C@H](Cc1ccccc1)NC(=O)[C@@H](NC(=O)OC)C(C)(C)C)C(C)C` are 10 nM, 1.9 nM, 8.5 µM and 5.7 µM.
With `COC(=O)N[C@H](C(=O)N[C@@H](Cc1ccccc1)[C@@H](O)CN(Cc1ccc(-c2nnn(C)n2)cc1)NC(=O)[C@@H](NC(=O)OC)C(C)(C)C)C(C)(C)C`, the ED in [10] was found to be 0.9 µM; in assay [7], 0.01 µM; in assay [11] it was 0.1 µM; in [9] it was 0.01 µM. Besides, in [1], the ED90 was determined as 10 nM. This molecule displayed an ED50 in [2] of 0.8 nM. In [3], the c30 is 20.3 µM. For the same molecule, the c90 in assay [4] was 14.7 µM.
In the case of `COC(=O)N[C@H](C(=O)N[C@@H](Cc1ccccc1)[C@@H](O)CN(Cc1ccc(-c2nccs2)cc1)NC(=O)[C@@H](NC(=O)OC)C(C)(C)C)C(C)(C)C`, the ED in [10] is 0.3 µM; in assay [7], 0.01 µM; in assay [11], 0.1 µM; in assay [9] it was 0.004 µM. Moreover, the ED90 in [1] was 3 nM. In addition, the ED50 in [2] turned out to be 0.5 nM. In assay [3], this molecule yielded a c30 of 9.1 µM. In addition, the c90 in assay [4] was found to be 10.2 µM.
As for `COC(=O)N[C@H](C(=O)N[C@@H](Cc1ccccc1)[C@@H](O)CN(Cc1ccc(-c2nnn(C(C)(C)C)n2)cc1)NC(=O)[C@@H](NC(=O)OC)C(C)(C)C)C(C)(C)C`, the ED90 in assay [1] is 3 nM. In assay [2], this molecule gave an ED50 of 0.8 nM. The molecule further gave a c30 in [3] of 4.2 µM. For the same molecule, the c90 in assay [4] is 4.6 µM.
As for `COC(=O)N[C@H](C(=O)N[C@@H](Cc1ccccc1)[C@@H](O)CN(Cc1ccc(-c2ccccn2)cc1)NC(=O)[C@@H](NC(=O)OC)C(C)(C)C)C(C)C`, the ED90 in assay [1] was 10 nM. Besides, the ED50 in [2] stood at 2 nM. Besides, in assay [3], the c30 was found to be 13.8 µM. This molecule also showed a c90 in [4] of 12.7 µM.
The molecule `CCOC(=O)N[C@H](C(=O)NN(Cc1ccc(-c2ccccn2)cc1)C[C@H](O)[C@H](Cc1ccccc1)NC(=O)[C@@H](NC(=O)OC)C(C)C)C(C)C` yielded an ED90 in [1] of 30 nM. The molecule further returned an ED50 in [2] of 5.4 nM. This molecule returned a c30 in assay [3] of 0.5 µM. This molecule yielded a c90 in assay [4] of 0.2 µM.
In assay [1], `CCOC(=O)N[C@H](C(=O)NN(Cc1ccc(-c2cncs2)cc1)C[C@H](O)[C@H](Cc1ccccc1)NC(=O)[C@@H](NC(=O)OC)C(C)(C)C)C(C)C` had an ED90 of 3 nM. Further, the ED50 in assay [2] came to 1.2 nM. In addition, the c30 in [3] stood at 1.4 µM. The c90 in assay [4] amounted to 1.4 µM.
Consider `COC(=O)N[C@H](C(=O)N[C@@H](Cc1ccccc1)[C@@H](O)CN(Cc1ccc(-c2ccccn2)cc1)NC(=O)[C@@H](NC(=O)OC)C(C)C)C(C)C`, for which the ED90 in assay [1] came out at 30 nM. The same molecule displayed an ED50 in [2] of 7.4 nM. Besides, in [3], the c30 is 2.7 µM. In [4], this molecule yielded a c90 of 2.2 µM.
On to `CCOC(=O)N[C@H](C(=O)N[C@@H](Cc1ccccc1)[C@@H](O)CN(CC1CCCCC1)NC(=O)[C@@H](NC(=O)OCC)C(C)C)C(C)C`, for which the ED90 in [1] was found to be 1000 nM. For the same molecule, the ED50 in assay [2] stood at 55 nM. Moreover, the c30 in [3] came to 6.7 µM. In [4], this molecule showed a c90 of 7.8 µM.
In assay [1], `COC(=O)N[C@H](C(=O)N[C@@H](Cc1ccccc1)[C@@H](O)CN(Cc1ccc(-c2nccs2)cc1)NC(=O)[C@@H](NC(=O)OC)C(C)(C)C)C(C)C` registered an ED90 of 10 nM. The same molecule gave an ED50 in assay [2] of 2.1 nM. Further, the c30 in [3] is 17.5 µM. The molecule further came in with a c90 in assay [4] of 14.9 µM.
In the same order, the values of `CCC(C)[C@H](NC(=O)OC)C(=O)N[C@@H](Cc1ccccc1)[C@@H](O)CN(Cc1ccc(-c2ccccn2)cc1)NC(=O)[C@@H](NC(=O)OC)C(C)C` (stereo partly specified) are 10 nM, 2.8 nM, 0.4 µM and 0.3 µM.
`COC(=O)N[C@H](C(=O)N[C@@H](Cc1ccccc1)[C@@H](O)CN(Cc1ccc(-c2cncs2)cc1)NC(=O)[C@@H](NC(=O)OC)C(C)(C)C)C(C)C` yielded an ED90 in [1] of 10 nM. The molecule also yielded an ED50 in [2] of 1.4 nM. This molecule also displayed a c30 in [3] of 8.5 µM. Also, the c90 in [4] was found to be 4.4 µM.
